In paper PMC3774010 (Cancer research, 2013):

Experiments:
A549 cells = assay: SRB cell growth assay, A549; assay type: cell-based, human; details: A549, 72 h
Method in brief: (§1)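 Cells seeded at 6×10^3–8×10^3 per well, grown overnight, then exposed 72 h to test compound (0, 0.5, 1, 2, 5, 10, 30 µM). Surviving fraction measured by sulforhodamine B protein staining; IC50 calculated from the dose series. Data given as mean ± S.D.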

H157 cells = assay: SRB cell growth assay, H157; assay type: cell-based, human
Method in brief: as §1

H1299 cells [1] = assay: SRB cell growth assay, H1299; assay type: cell-based, human
Method in brief: as §1

human Bcl-XL protein = human Bcl-XL protein (Homo sapiens, UniProt Q07817); assay: Competition fluorescence polarization assay with Bak BH3 peptide, Bcl-XL; assay type: binding; details: purified Bcl-XL 6nM, Bak BH3 peptide 3nM
Sequence of human Bcl-XL protein (Q07817 whole entry): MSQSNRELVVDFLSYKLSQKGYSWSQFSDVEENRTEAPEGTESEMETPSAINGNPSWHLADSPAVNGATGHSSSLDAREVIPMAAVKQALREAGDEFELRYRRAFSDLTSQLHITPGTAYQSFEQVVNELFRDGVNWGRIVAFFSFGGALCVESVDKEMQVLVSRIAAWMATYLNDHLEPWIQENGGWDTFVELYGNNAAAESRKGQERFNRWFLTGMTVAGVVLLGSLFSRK

Nu/Nu nude mice [2] = assay: In vivo toxicity: body weight, blood analysis, histopathology; details: for platelet reduction compared with ABT-737: 30mg/kg/d i.p. for 14 days
Method in brief: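 Nu/Nu mice given test compound i.p. daily at various doses (dose-finding: 10–50 mg/kg/d up to 25 days, 6 mice/dose; xenograft mice: 30 mg/kg/d for 14 days). Body weight recorded every other day. Terminal cardiac-puncture blood (250 µL, EDTA) under anaesthesia analyzed for WBC, RBC, platelets, ALT, AST, BUN. Organs examined by H&E histology.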

[3] = test system: A549-P and A549-IRR cells; assay: Cell growth of A549-P and A549-IRR cells; assay type: cell-based, human; details: colony formation 10 days, SRB 72h
[4] = test system: H1299 lung cancer xenografts; assay: H1299 lung cancer xenografts in nude mice; assay type: in vivo; details: for anti-tumor efficacy compared with ABT-737: 30mg/kg/d i.p. for 14 days
[5] = test system: normal human bronchial epithelial cells (BEAS-2B); assay: Cytotoxicity in lung cancer cells versus normal bronchial epithelial cells; assay type: cell-based
Method in brief: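 Cells were seeded at 6×10^3–8×10^3 per well, grown overnight, then treated 72 h. Surviving fraction read by sulforhodamine B protein-stain assay. BEAS-2B and A549 were kept in DMEM/F-12 with 10% FBS, and H1299 in RPMI 1640 with 5% FBS plus 5% bovine serum. Lung cancer lines received 0, 0.5, 1, 2, 5, 10 or 30µM.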

Bcl2 = Bcl2 (Homo sapiens, UniProt P10415); assay: Competition fluorescence polarization assay with Bak BH3 peptide, Bcl2; assay type: binding; details: 0.1~500nM
Sequence of Bcl2 (P10415 whole entry): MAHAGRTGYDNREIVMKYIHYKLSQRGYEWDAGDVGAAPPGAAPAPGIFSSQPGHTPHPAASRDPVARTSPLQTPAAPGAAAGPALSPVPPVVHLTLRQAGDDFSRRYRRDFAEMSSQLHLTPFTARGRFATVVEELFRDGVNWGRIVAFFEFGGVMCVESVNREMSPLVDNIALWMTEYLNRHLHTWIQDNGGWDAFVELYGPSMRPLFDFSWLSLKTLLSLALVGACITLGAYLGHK

Bfl-1/A1 = biological target: T1, Bfl-1/A1 (Homo sapiens, UniProt Q16548); assay: Competition fluorescence polarization assay with Bak BH3 peptide, Bfl-1/A1; assay type: binding; details: 0.1~500nM
T1 sequence (Q16548 1-175): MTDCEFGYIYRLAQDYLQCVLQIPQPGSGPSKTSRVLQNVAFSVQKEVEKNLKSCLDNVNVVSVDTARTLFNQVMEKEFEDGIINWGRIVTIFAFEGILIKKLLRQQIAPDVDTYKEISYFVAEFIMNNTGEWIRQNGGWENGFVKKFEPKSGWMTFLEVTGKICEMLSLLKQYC

Bcl-w = biological target: T2, Bcl-w (Homo sapiens, UniProt Q92843); assay: Competition fluorescence polarization assay with Bak BH3 peptide, Bcl-w; assay type: binding; details: 0.1~500nM
T2 sequence (Q92843 1-193): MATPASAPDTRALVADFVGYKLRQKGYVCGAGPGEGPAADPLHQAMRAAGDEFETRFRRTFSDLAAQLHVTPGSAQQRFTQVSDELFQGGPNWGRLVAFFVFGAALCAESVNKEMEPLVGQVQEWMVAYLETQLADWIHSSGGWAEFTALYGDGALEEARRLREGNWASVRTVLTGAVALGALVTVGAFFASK

H1299 cells [6] = assay: Colony formation assay in Bcl-XL shRNA H1299 cells; assay type: cell-based, human
Mcl-1 = Mcl-1 (Homo sapiens, UniProt Q07820); assay: Competition fluorescence polarization assay with Bak BH3 peptide, Mcl-1; assay type: binding; details: 0.1~500nM
Sequence of Mcl-1 (Q07820 whole entry): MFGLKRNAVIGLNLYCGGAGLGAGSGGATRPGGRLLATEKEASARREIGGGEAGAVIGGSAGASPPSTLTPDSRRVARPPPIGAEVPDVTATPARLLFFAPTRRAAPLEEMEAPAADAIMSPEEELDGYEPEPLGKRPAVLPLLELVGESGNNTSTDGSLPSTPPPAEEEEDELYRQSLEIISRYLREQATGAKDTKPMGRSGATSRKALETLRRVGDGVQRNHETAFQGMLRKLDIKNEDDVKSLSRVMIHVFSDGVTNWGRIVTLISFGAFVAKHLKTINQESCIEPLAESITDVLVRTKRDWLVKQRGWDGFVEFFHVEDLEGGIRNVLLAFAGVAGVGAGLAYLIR

Bcl-XL/Bak = Bcl-XL/Bak (Homo sapiens, UniProt Q07817); assay: Co-immunoprecipitation of Bcl-XL/Bak in H1299 cells; assay type: cell-based; details: 0.1–5µM, 24 h
Sequence of Bcl-XL/Bak (Q07817 whole entry): as the sequence (Q07817 whole entry) above
Method in brief: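 H1299 cells treated 24 h with test compound at 0.1–5 µM. Lysates were immunoprecipitated with a Bcl-XL antibody (normal IgG as IP control), and co-precipitated Bak and Bcl-XL were detected by Western blot. Total-lysate Bcl-XL and Bak levels were also blotted.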

Nu/Nu nude mice [7] = assay: Maximum tolerated dose
Bcl-XL/Bax = Bcl-XL/Bax (Homo sapiens, UniProt Q07817); assay: Bcl-XL/Bax complex disruption in cells; assay type: cell-based
Sequence of Bcl-XL/Bax (Q07817 whole entry): as above

Cyt c release = assay: Cytochrome c release from mitochondria in H1299 cells; assay type: cell-based, human
Method in brief: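 Test compound given to H1299 cells at increasing concentrations (0.1–5µM) for 24 h. Subcellular fractionation separated mitochondrial and cytosolic fractions. Cytochrome c detected in the fractions by Western blot, with prohibitin as the mitochondrial marker.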

Bak = Bak oligomerization; assay type: cell-based, human; details: H1299 cells, BMH cross-linking
Method in brief: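 H1299 cells exposed to increasing test compound concentrations (0.1–5µM) for 24 h. Mitochondria isolated by subcellular fractionation and taken up in PBS (pH7.2) conjugation buffer. BMH and EDTA added to cross-link Bak sulfhydryls, 1 h at room temperature, then DTT quench for 15 min at room temperature. Products resolved by SDS-PAGE and Western blotted with anti-Bak.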

[8] = test system: A549-P and A549-IRR xenografts; assay: A549-P and A549-IRR lung cancer xenografts in mice; assay type: in vivo
Nu/Nu nude mice [9] = details: mouse, in vivo, ip

| SMILES | IC50 (A549 cells; SRB assay) [nM] | Ki (human Bcl-XL protein) [nM] | platelet reduction compared with ABT-737 (Nu/Nu nude mice [2]) | sensitivity of A549-P and A549-IRR cells [3] | IC50 (H157 cells; H157, 72 h, SRB assay) [nM] | IC50 (H1299 cells [1]; H1299, 72 h, SRB assay) [nM] | anti-tumor efficacy compared with ABT-737 ([4]; H1299 xenografts) | cytotoxicity against lung cancer cells compared to normal human bronchial epithelial cells [5] | binding affinity with Bcl2 (Bcl2) | binding affinity with Bfl-1/A1 (Bfl-1/A1) | binding affinity with Bcl-w (Bcl-w) | sensitivity of H1299 cells after depletion of endogenous Bcl-XL (H1299 cells [6]) | binding affinity with Mcl-1 (Mcl-1) | further results |
| --- | --- | --- | --- | --- | --- | --- | --- | --- | --- | --- | --- | --- | --- | --- |
| CN(C)CC[C@H](CSc1ccccc1)Nc1ccc(S(=O)(=O)NC(=O)c2ccc(N3CCN(Cc4ccccc4-c4ccc(Cl)cc4)CC3)cc2)cc1[N+](=O)[O-] [ABT-737, reference compound] | – | – | – | – | – | – | – | – | – | – | – | – | – | IC50 (A549 cells; Homo sapiens): 19400 ± 1230 nM; IC50 (H157 cells; Homo sapiens, NCI-H157, 72 h): 27600 ± 1490 nM; IC50 (H1299 cells [1]; Homo sapiens, NCI-H1299, 72 h): 40500 ± 3560 nM |
| CCOc1ccc2nc3cc(N=Nc4ccc(N)nc4N)ccc3c(N)c2c1 [BXI-61] | 3170 ± 280 | 14.8 ± 1.54 | less effect on platelet than ABT-737 | remained sensitive | 5710 ± 490 | 1790 ± 120 | more potent efficacy against human lung cancer than ABT-737 | relatively selective cytotoxicity | very low binding affinities | very low binding affinities | very low binding affinities | significantly reduced the sensitivity | very low binding affinities | normal tissue toxicities (Nu/Nu nude mice [2]; 40mg/kg/d): without significant normal tissue toxicities except for a slight decrease in platelets; potency against lung cancer in vivo ([4]; 40mg/kg/d): high potency against lung cancer |
| CCOc1ccc(-c2nc3ccc(-c4nc5ccc(N6CCN(C)CC6)cc5[nH]4)cc3[nH]2)cc1 [BXI-72] | 680 ± 80 | 0.9 ± 0.15 | less effect on platelet than ABT-737 | remained sensitive | 1870 ± 160 | 490 ± 120 | more potent efficacy against human lung cancer than ABT-737 | relatively selective cytotoxicity | very low binding affinities | very low binding affinities | very low binding affinities | significantly reduced the sensitivity | very low binding affinities | Bcl-XL/Bak dissociation (Bcl-XL/Bak): dose-dependent Bcl-XL/Bak dissociation; lethality (Nu/Nu nude mice [7]; 50mg/kg/d i.p., six mice, within 10 days): uniformly lethal; death (Nu/Nu nude mice [7]; 10 to 30mg/kg/d i.p., after 25 days of daily administration): no death recorded; liver histology (Nu/Nu nude mice [2]; 50mg): hepatocellular necrosis; ALT, AST, BUN, WBC and RBC (Nu/Nu nude mice [2]; 10–30mg/kg/d): no significant increases in ALT, AST and BUN or decreases in WBC and RBC; histopathology of normal tissues (Nu/Nu nude mice [2]; 10–30mg/kg/d): no evidence of normal tissue toxicities; body weight (Nu/Nu nude mice [2]; 20–30mg/kg): well tolerated without weight loss; ALT, AST and BUN (Nu/Nu nude mice [2]; 40–50mg/kg/d for two weeks): increases in ALT, AST and BUN; platelets (Nu/Nu nude mice [2]; increased doses of BXI-72, mice): dose-dependent reduction of platelets; Bcl-XL/Bax complexes (Bcl-XL/Bax): disrupts Bcl-XL/Bax complexes; Cyt c release from mitochondria (Cyt c release): facilitate Cyt c release from mitochondria; effect on established lung cancer xenografts ([4]; H1299 xenografts, 10, 20 and 30mg/kg/d i.p. for 14 days): dose-dependent regression; apoptosis in tumor tissues (active caspase 3 IHC) ([4]; H1299 xenografts, 10-30mg/kg/d i.p. 14 days): dose-dependent apoptosis; Bak oligomerization (Bak): facilitated the formation of Bak dimers, trimers and multimers; effect on tumors derived from A549-P and A549-IRR cells ([8]; 20mg/kg/d ×18): repressed tumors derived from both A549-P and A549-IRR cells; normal tissue toxicities ([8]; A549 xenograft mice, 20mg/kg/d): no significant normal tissue toxicities; maximum tolerated dose (MTD) (Nu/Nu nude mice [9]): 30~40 mg/kg/d |
